Screening data as filed in PubChem.
Calb FLC = C. albicans growth modulation with fluconazole; C. albicans CaCi-2 (fluconazole-resistant clinical isolate) + fluconazole, Alamar Blue growth, 48 h; growth inhibition, % (concentration not given with the values); 0.57% of 300,000 active; AID 1979;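 active means growth inhibition above about 58% in most replicates, limit read from the data, passing the limit was not always enough; inconclusive means exactly half the replicates above a set limit; inactive means most replicates below a set limit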;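 further: all wells also contain fluconazole at 8 µg/ml as a sub-toxic cotreatment; 0% = median of DMSO wells and 100% = median of geldanamycin control wells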
T cruzi repl = blocks replication of Trypanosoma cruzi; 1.4% of 300,000 active; AID 1885; inhibition, % (test concentration not listed); T. cruzi beta-gal in NIH3T3, luminescence, 90 h;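 active means mean inhibition across valid replicates above about 55%, limit read from the data; inconclusive means mean below that limit but half or more replicates reach it; inactive means mean below it, under half of replicates reach it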;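 further: signal also drops with host cell toxicity which is not excluded here; 0% = plate median of DMSO wells and 100% = zero luminescence signal; higher percent means less beta-gal luminescence so fewer parasites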
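System: NIH/3T3 fibroblasts plus reporter T. cruzi. Medium: DMEM plus 2% FBS. Probe or stimulus: 5000 reporter trypomastigotes per well. Compound: single 50 nL compound addition per well in DMSO. Incubation: co-culture of at least 90 h after 3 h attachment. Detection: GalScreen β-gal luminescence, detergent lysis, 60 min. Evaluation: parasite load inhibition, %.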
NALP3 yeast inh = blocks the NALP3 inflammasome reconstituted in yeast | inhibition, % at 10 µM | 0.39% of 330,000 active | Yeast reconstituted NLRP3/ASC/caspase-1, beta-gal luminescence, 24 h;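 active means inhibition of 50% or more; inactive means inhibition below 50%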;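 further: plate controls were induced DMSO wells for no effect and uninduced yeast grown without galactose for full effect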
Mdm2 MdmX PPI = human Mdm2/MdmX binding inhibition | inhibition, % at 8 µM | O15151+Q00987 | SaOS-2 split-luciferase Mdm2/MdmX complementation, luminescence | 3% of 330,000 active;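 active means inhibition of at least 50% at 8 µM in the primary screen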
CSC inhib = blocks cancer stem cells; cancer stem cell-like cells viability, luminescence; inhibition, % at 7.5 µM; 1.1% of 300,000 active; AID 2717; in the data active means inhibition above about 75%; inconclusive means no clear call, values can overlap the other calls; tested in HMLE shEcad cells
Beta apoptosis = blocks beta cell apoptosis; protection from apoptosis, % (test concentration not listed); INS-1E cytokine-induced death, ATP luminescence, 48 h; percent of positive-control rescue, neutral wells zero; AID 435005; 0.8% of 300,000 active;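 active means Every replicate reaches about 75%, or at least half do and their mean reaches it too, limit read from the data; inconclusive means At least half of replicates reach the limit but their mean does not; inactive means Under half of replicates reach the limit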;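 further: 0% = cytokine-treated negative control wells and 100% = positive control rescue; higher means more ATP so stronger rescue from cytokine killing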
Mdm2-MdmX conf = human Mdm2/MdmX binding inhibition, confirmed; shares compounds with Mdm2 MdmX PPI; luminescent assay; inhibition, % at 8 µM; 55% of 10,000 active; AID 489028; in the data active means inhibition above about 40%
Full FLuc ctr = full-length luciferase inhibition in Mdm2/MdmX counter-screen; shares compounds with Mdm2 MdmX PPI; SaOS-2 full-length luciferase counterscreen, luminescence; inhibition, % at 8 µM; 77% of 6,200 active;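 active means mean inhibition at 8 µM reaching about 37%, which flags the compound as non-specific, limit read from the data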;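 further: p53-null SaOS-2 cells with luciferase driven by a doxycycline-inducible promoter; compound on cells about two nights before reading with doxycycline added after day one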
* hit, by the source's call; ? = inconclusive; . = not tested or not shown. Only some compounds are listed: those with a hit (about 5.3% of all), similar ones and a draw of the others.

SMILES	Calb FLC	T cruzi repl	NALP3 yeast inh	Mdm2 MdmX PPI	CSC inhib	Beta apoptosis	Mdm2-MdmX conf	Full FLuc ctr
Cn1c(=O)[nH]c(=O)c2c1ncn2CCN1CCCCC1	11	9	17	25	-14	3	.	.
NS(=O)(=O)c1ccc(NC(=O)CCC(=O)c2cccs2)cc1	-5	-18	25	5	1	0	.	.
COc1cccc(-n2c(SCC(=O)Nc3nc4ccccc4s3)nc3ccccc3c2=O)c1	-3	8	2	27	20	6	.	.
COc1ccccc1C(=O)Nc1nc(-c2ccc(S(=O)(=O)N3CCOCC3)cc2)cs1	12	47	18	77*	41	85*	83*	30
COc1ccc2c(c1)sc1nc(=O)ccn12	0	-15	19	-11	-1	.	.	.
Cc1ccc(NS(=O)(=O)c2ccc3c(c2)C(=O)c2ccccc2C3=O)c(C)c1	.	.	.	.	32	2	.	.
Clc1ccc(-n2ncc3c(N4CCCC4)ncnc32)cc1	25	5	21	51*	2	-1	66*	168*
CC(C)=CCc1cc(-c2oc3cc(O)cc(O)c3c(=O)c2O)ccc1O	-10	5	29	8	1	-8	.	.
CCN(CC)CCNC(=S)Nc1ccc2nc(N3CCCC3)cc(C)c2c1	-4	54	4	33	26	3	.	.
Cc1c(CN(C)C)c2c(n1C)C(=O)c1ccc(Br)cc1-2	-3	1	15	16	3	3	.	.
CCc1cccc(N(C)C(N)=Nc2cccc3ccccc23)c1	-20	-3	23	53*	-5	-9	35	.
OCCNCc1c(OCc2ccc(Cl)cc2)ccc2ccccc12	-12	25	23	53*	20	9	41*	70*
O=C(NCCOc1ccccc1Cl)c1cccc2c1C(=O)c1ccc(Cl)cc1S2(=O)=O	.	.	-1	59*	20	6	-3	.
COc1cccc2c1cc1c(=O)n(CC(=O)NCc3ccccn3)nc(C)n12	8	48	2	47	5	1	.	.
CC(Sc1nncn1C)C(=O)NCc1ccc2c(c1)OCO2 (centres undefined)	9	-22	6	-18	-7	4	.	.
Cc1cnn(-c2cc(N/N=C/c3ccccc3Cl)ncn2)c1	10	-11	9	63*	16	-1	-2	.
CCN(CC)S(=O)(=O)c1ccc(NC(=O)Nc2cccc(C(F)(F)F)c2)cc1	-1	76*	2	94*	83*	98*	87*	35
COc1ccc(NC(=O)CCc2nc3ccccc3s2)c(OC)c1	-3	10	24	7	0	0	.	.
Nc1nc(-c2ccc(Cl)cc2)nn1C(=O)c1cccnc1	12	-10	5	-3	8	-15	.	.
CCSc1nc2ccccc2n1CC(N)=O	?	-3	3	19	3	4	.	.
O=c1cc(-c2ccccc2)[nH]n1-c1ccc([N+](=O)[O-])cc1	19	10	19	55*	138*	40	6	.
COc1ccc2[nH]c3c(c2c1)CCN1C(=O)C(CC(=O)NCCN2CCOCC2)C[C@H](C(=O)N2CCOCC2)[C@@]31CCC1CCCC1 (some centres undefined)	.	.	.	66*	.	.	-15	.
C/C(=N/Nc1nc(-c2ccc(Cl)cc2)cs1)c1cccs1	-16	12	3	-61	10	0	.	.
O=C1c2ccc(Cl)cc2S(=O)(=O)c2cccc(C(=O)N3CCC(Cc4ccccc4)CC3)c21	.	.	-14	68*	123*	3	-3	.
O=C(/C=C/c1ccco1)NC(=S)Nc1cccc(-c2nc3ccccc3o2)c1	3	-48	5	59*	71	7	53*	92*
SMILES	Calb FLC	T cruzi repl	NALP3 yeast inh	Mdm2 MdmX PPI	CSC inhib	Beta apoptosis	Mdm2-MdmX conf	Full FLuc ctr
O=C(Cn1cc2c(n1)CCCCC2)NC1CCN(Cc2ccccc2)CC1	-5	16	1	6	17	-1	.	.
COc1cc(/C=C2/SC(=Nc3ccc(O)cc3)NC2=O)ccc1O	6	19	6	74*	26	34	72*	68*
CCC(C)NC(=O)Nc1ccc(Br)cc1 (centres undefined)	-8	3	33	-6	10	3	.	.
CCC(C)Sc1cc(-c2nc3ccccn3c2NC2CCCCC2)ccc1OC (centres undefined)	22	32	5	69*	126*	31	30	.
COc1ccc(-c2sc3ccc(N4CCOCC4)cc3c2C#CC2(O)CCCCC2)cc1	.	.	15	76*	106*	4	10	.
O=C(NC(c1ccccc1)c1cc(Cl)c2cccnc2c1O)c1cccnc1 (centres undefined)	92*	58*	21	83*	102*	81*	89*	10
Cc1[nH]c(=S)[nH]c(=O)c1CCC1OCCO1	3	3	7	3	-9	5	.	.
Cc1cc(C)c2oc(C(=O)Nc3ccc(S(=O)(=O)N4CCC(C)CC4)cc3)cc(=O)c2c1	37	10	8	29	1	0	.	.
O=C(CCc1c[nH]c2ccccc12)NN1C(=O)NC2(CCCCC2)C1=O	.	.	13	-29	.	0	.	.
Clc1ccc(CSc2ccc(-c3ccccn3)nn2)cc1	-21	68*	16	60*	127*	84*	60*	43*
Cc1ccccc1CNC(=O)C(=O)NCC1OCCCN1S(=O)(=O)c1ccc(F)cc1C (centres undefined)	3	4	5	18	14	0	.	.
O=C(/C=C/c1cccc(Cl)c1)NCCN1CCOCC1	6	-1	-11	76*	1	-5	-18	.
C=C(C)COc1ccc(-c2[nH]ncc2-c2ccc(OC)cc2)c(O)c1	0	7	7	63*	?	-9	65*	29
CCOCC(=O)Nc1cc(Cl)c(OC)cc1OC	4	5	25	10	-6	-6	.	.
O=c1c2ccccc2ncn1CCCOc1ccccc1[N+](=O)[O-]	1	-2	34	-84	-6	-2	.	.
COc1ccccc1CNC(=S)Nc1ccc2nc(N3CCN(C)CC3)cc(C)c2c1	-5	57*	30	54*	80*	-5	50*	61*
CSC(=Nc1ccccc1)Nc1ccccc1	3	4	12	0	-2	.	.	.
COc1ccc(CNC(=O)COc2ccc(C(=O)c3ccc(F)cc3)cc2)cc1	0	-42	8	61*	59	-3	47*	89*
